Key:
[1] = target: Beta-2 adrenergic receptor (Homo sapiens, UniProt P07550); assay: Agonist activity at human beta2 adrenoceptor transfected in CHO cells assessed as cyclic AMP accumulation after 45 mins by fluorescence polarization assay; assay type: functional, cell-based
[2] = target: Beta-1 adrenergic receptor (Homo sapiens, UniProt P08588); assay: Agonist activity at human beta1 adrenoceptor transfected in CHO cells assessed as cyclic AMP accumulation after 45 mins by fluorescence polarization assay; assay type: cell-based
Chain of Beta-1 adrenergic receptor (P08588 whole entry): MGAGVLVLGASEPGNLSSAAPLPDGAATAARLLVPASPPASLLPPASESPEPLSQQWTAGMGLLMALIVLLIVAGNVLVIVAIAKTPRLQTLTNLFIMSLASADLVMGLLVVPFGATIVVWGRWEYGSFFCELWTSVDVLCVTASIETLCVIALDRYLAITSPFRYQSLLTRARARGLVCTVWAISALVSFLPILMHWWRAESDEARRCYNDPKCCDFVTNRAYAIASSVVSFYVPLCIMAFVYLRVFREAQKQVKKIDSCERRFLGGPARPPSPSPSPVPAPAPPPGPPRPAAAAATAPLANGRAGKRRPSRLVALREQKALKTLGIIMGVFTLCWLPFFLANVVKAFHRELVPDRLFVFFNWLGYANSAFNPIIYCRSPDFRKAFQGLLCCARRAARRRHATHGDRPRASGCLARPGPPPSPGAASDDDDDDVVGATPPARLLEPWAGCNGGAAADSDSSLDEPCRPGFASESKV

[3] = target: Beta-3 adrenergic receptor (Homo sapiens, UniProt P13945); assay: Agonist activity at human beta3 adrenoceptor transfected in CHO cells assessed as cyclic AMP accumulation after 45 mins by fluorescence polarization assay; assay type: cell-based
Chain of Beta-3 adrenergic receptor (P13945 whole entry): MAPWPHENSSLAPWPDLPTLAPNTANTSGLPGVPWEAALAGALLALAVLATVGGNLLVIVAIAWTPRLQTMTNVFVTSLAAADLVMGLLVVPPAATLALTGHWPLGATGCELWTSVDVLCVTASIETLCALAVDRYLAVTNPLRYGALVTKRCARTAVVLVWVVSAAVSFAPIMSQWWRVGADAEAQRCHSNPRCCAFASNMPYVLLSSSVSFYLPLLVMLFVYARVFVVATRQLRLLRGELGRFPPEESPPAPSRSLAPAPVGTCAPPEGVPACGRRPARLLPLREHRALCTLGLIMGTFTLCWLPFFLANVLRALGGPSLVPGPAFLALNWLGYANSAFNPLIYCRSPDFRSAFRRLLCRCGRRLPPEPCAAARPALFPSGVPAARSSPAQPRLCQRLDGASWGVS

Cavia porcellus [4] = assay: Bronchodilatory activity in guinea pig assessed as duration of action of inhibition of histamine-induced bronchoconstriction at EC90 administered via nebulization 2 mins prior to histamine challenge; assay type: functional
Procedure, shortened: (§1)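 Conscious guinea pigs, n = 24 per group, given test agonist as a nebulized solution in dimethylacetamide–saline vehicle (2 min nebulization) before histamine (10 mM, nebulized 1.3 min) in a whole-body plethysmograph. PenH recorded for 15 min as index of airway obstruction. Dose expressed as nebulizer concentration; duration taken as time to 50% recovery.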

Cavia porcellus [5] = assay: Bronchodilatory activity in guinea pig assessed as inhibition of histamine-induced bronchoconstriction administered via nebulization 2 mins prior to histamine challenge; assay type: functional; procedure, shortened: as §1
Rattus norvegicus [6] = assay: Toxicity in Sprague-Dawley rat assessed as minimal irritancy in nasal cavity at 703 to 1261 ug/kg/day by 7-day snout-only inhalation assay; assay type: organism-based; conditions: in vivo, inhaled_or_intranasal
Procedure, shortened: (§2)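 Sprague–Dawley male rats exposed snout-only to a dry powder formulation of the 4-biphenylsulfonic acid salt for 7 days at 181, 344, 703 and 1261 (μg/kg)/day (measured aerosol 5.1, 9.8, 19.9, 35.7 μg/L). Assessed clinically, with body weight, hematology, biochemistry and respiratory tract evaluation. Plasma exposure measured on day 7 as ng·h/mL.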

Salmonella typhimurium [7] = assay: Genotoxicity in Salmonella typhimurium by Ames assay; assay type: toxicity, organism-based; conditions: salmonella enterica subsp. enterica serovar typhimurium
Procedure, shortened: (§3)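 Acetate and 4-biphenylsulfonate salts screened in Ames and mouse lymphoma L5178Y assays, with and without a rat liver metabolic activation system.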

[8] = Solubility of the compound in water; assay type: physicochemical
L5178Y [9] = assay: Genotoxicity against mouse L5178Y cells; assay type: toxicity, cell-based; procedure, shortened: as §3
Rattus norvegicus [10] = assay: Toxicity in Sprague-Dawley rat assessed as body weight change at 181 to 1261 ug/kg/day by 7-day snout-only inhalation assay; assay type: organism-based; conditions: in vivo, inhaled_or_intranasal; procedure, shortened: as §2
Salmonella typhimurium [11] = assay: Genotoxicity in Salmonella typhimurium by Ames assay in presence of rat liver metabolic activation system; assay type: toxicity, organism-based; conditions: salmonella enterica subsp. enterica serovar typhimurium; procedure, shortened: as §3
Rattus norvegicus [12] = assay: Toxicity in Sprague-Dawley rat at 181 to 1261 ug/kg/day by 7-day snout-only inhalation assay; assay type: organism-based; conditions: in vivo, inhaled_or_intranasal; procedure, shortened: as §2
Rattus norvegicus [13] = assay: Toxicity in Sprague-Dawley rat assessed as minimal irritancy in laryngeal region at 703 to 1261 ug/kg/day by 7-day snout-only inhalation assay; assay type: organism-based; conditions: in vivo, inhaled_or_intranasal; procedure, shortened: as §2
[14] = Plasma concentration in Sprague-Dawley rat at 1261 ug/kg/day measured on day 7 by 7-day snout-only inhalation assay; assay type: ADME; conditions: inhaled, 1.261 mg/kg; procedure, shortened: as §2
[15] = Stability of the compound in solid state; assay type: physicochemical
[16] = Stability of the compound in solution state; assay type: physicochemical
L5178Y [17] = assay: Genotoxicity against mouse L5178Y cells in presence of rat liver metabolic activation system; assay type: toxicity, cell-based; procedure, shortened: as §3
Rattus norvegicus [18] = assay: Toxicity in Sprague-Dawley rat assessed as hematology at 181 to 1261 ug/kg/day by 7-day snout-only inhalation assay; assay type: organism-based; conditions: in vivo, inhaled_or_intranasal; procedure, shortened: as §2
[19] = Oral absorption in Han Wistar rat at 2 mg/kg up to 7 hrs by LC-MS/MS analysis; assay type: ADME, organism-based; parameters: dose 2 mg/kg; conditions: in vivo, read-out: Fa
Procedure, shortened: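 Rat oral absorption from hepatic portal vein plasma, corrected for systemic circulation levels, after β-glucuronidase treatment of samples (deconjugated HPV model). Expressed as h·ng/mL.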

Chain of Beta-2 adrenergic receptor (P07550 whole entry): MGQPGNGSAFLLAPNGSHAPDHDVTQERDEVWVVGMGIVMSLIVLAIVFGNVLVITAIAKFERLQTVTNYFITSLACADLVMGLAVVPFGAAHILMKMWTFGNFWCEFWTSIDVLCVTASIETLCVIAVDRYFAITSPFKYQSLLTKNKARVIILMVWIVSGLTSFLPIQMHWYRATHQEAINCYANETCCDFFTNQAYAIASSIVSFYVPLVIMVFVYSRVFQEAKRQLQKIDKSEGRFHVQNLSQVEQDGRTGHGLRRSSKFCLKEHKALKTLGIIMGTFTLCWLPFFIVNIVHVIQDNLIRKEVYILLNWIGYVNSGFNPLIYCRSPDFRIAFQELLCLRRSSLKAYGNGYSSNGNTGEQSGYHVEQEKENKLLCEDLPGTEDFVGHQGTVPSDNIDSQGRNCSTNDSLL

SMILES	EC50 [1] [nM]	EC50 [2] [nM]	EC50 [3] [nM]	further results
CC(=O)O.OCc1cc(C(O)CNCCCCCCOCCCCc2ccccc2)ccc1O (configuration not stated)	–	–	–	Time (Cavia porcellus [4]): 13 h; EC90 (Cavia porcellus [5]): 50000 nM
O=S(=O)(O)c1ccc(-c2ccccc2)cc1.O=S(=O)(c1cccc(CCCCOCCCCCCNC[C@H](O)c2ccc(O)c(CO)c2)c1)C1CCCC1	–	–	–	Activity (Rattus norvegicus [6]): Non-toxic; Activity (Salmonella typhimurium [7]): Non-toxic; solubility [8]: < 10 µg/mL; Activity (L5178Y [9]): Non-toxic; Activity (Rattus norvegicus [10]): Non-toxic; Activity (Salmonella typhimurium [11]): Non-toxic; Activity (Rattus norvegicus [12]): Non-toxic; Activity (Rattus norvegicus [13]): Non-toxic; AUC [14]: 146 ng·h/mL; Stability [15]: Stable; Stability [16]: Unstable; Activity (L5178Y [17]): Non-toxic; Activity (Rattus norvegicus [18]): Non-toxic
O=S(=O)(c1ccc(CCCCOCCCCCCNC[C@H](O)c2ccc(O)c(CO)c2)cc1)C1CCCC1	31.6	1000	398	–
O=S1(=O)CCCc2ccc(CCCCOCCCCCCNC[C@H](O)c3ccc(O)c(CO)c3)cc21	39.8	2000	2510	–
OCc1cc(C(O)CNCCCCCCOCCCCc2ccccc2)ccc1O (configuration not stated) [SALMETEROL]	–	–	–	AUC at 7 h [19]: 252 ng·h/mL

The remaining compounds from weak to strong by EC50 [1], led by results:

EC50 [1] [nM]	EC50 [2] [nM]	EC50 [3] [nM]	SMILES	further results
20	6310	3980	CS(=O)(=O)c1ccc(CCCCOCCCCCCNC[C@H](O)c2ccc(O)c(CO)c2)cc1	–
7.94	2000	2000	O=S1(=O)CCc2ccc(CCCCOCCCCCCNC[C@H](O)c3ccc(O)c(CO)c3)cc21	–
1.58	251	251	O=S(=O)(c1cccc(CCCCOCCCCCCNC[C@H](O)c2ccc(O)c(CO)c2)c1)C1CCCCC1	–
1	501	398	O=S(=O)(c1cccc(CCCCOCCCCCCNC[C@H](O)c2ccc(O)c(CO)c2)c1)C1CC=CC1	–
0.501	158	316	Cc1cc(CCCCOCCCCCCNC[C@H](O)c2ccc(O)c(CO)c2)cc(S(=O)(=O)C2CCCC2)c1	–
